# Assay outcomes from PubChem.
# Hits are enriched below; roughly 5.4% of the tested compounds scored in any of these assays.
# T cruzi repl = T. cruzi replication inhibition. T. cruzi beta-gal in NIH3T3, luminescence, 90 h. inhibition, % (concentration not given with the values). actives 1.4% (n = 300,000);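 active = mean inhibition across valid replicates above about 55%, limit read from the data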;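 note: signal also drops with host cell toxicity which is not excluded here; 0% = plate median of DMSO wells and 100% = zero luminescence signal; higher percent means less beta-gal luminescence so fewer parasites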
#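 Read-out: Parasite load inhibition, % | Test system: Mouse NIH/3T3 fibroblasts infected with β-gal-expressing T. cruzi Tulahuen C4 | Amount: 5,000 cells/well | Medium: DMEM, 2% fetal bovine serum | Signal: GalScreen β-gal luminescence, detergent lysis, 60 min | Timing: 3 h attach, ≥90 h co-culture | Also added: Tulahuen C4 trypomastigotes, 5000/well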
# Mdm2-MdmX inh = disrupts the human Mdm2-MdmX interaction; AID 485346; actives 3% (n = 330,000); inhibition, % at 8 µM; O15151+Q00987; SaOS-2 split-luciferase Mdm2/MdmX complementation, luminescence;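 active = inhibition of at least 50% at 8 µM in the primary screen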
# aSyn UTR inh = MLPCN primary screen, SNCA 5' untranslated region; alpha-synuclein 5'UTR reporter, inhibitor activity; inhibition, % (tested at 7.5 µM); actives 0.82% (n = 300,000); AID 1813; in the data active = inhibition above about 60%;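 note: H4 neuroglioblastoma cells stably carrying SNCA 5'UTR luciferase fusion; 0% = DMSO wells and 100% = positive control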
# SKKanGAS inh = SKKanGAS growth inhibition; S. pyogenes SKKanGAS, kanamycin growth, BacTiter-Glo, 6 h; inhibition, % at 7.5 µM; AID 1662; actives 1.3% (n = 300,000);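 active = mean replicate score, as percent of positive control median, at least 50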;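 note: strain carries kanamycin resistance gene driven by streptokinase promoter and grows in 40 µg/ml kanamycin; loss of luminescence reflects streptokinase promoter inhibition or plain growth inhibition; 0% = median of DMSO wells and 100% = positive control at its reference dose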
# CSC inhib = cancer stem cell inhibition. actives 1.1% (n = 300,000). cancer stem cell-like cells viability, luminescence. inhibition, % at 7.5 µM; in the data active = inhibition above about 75%; tested in HMLE shEcad cells
# The depositor's hits bear a star; ? = inconclusive; / = not tested or not shown.
SMILES,T cruzi repl,Mdm2-MdmX inh,aSyn UTR inh,SKKanGAS inh,CSC inhib
COc1ccc(-c2sc3ccc(N4CCOCC4)cc3c2C#CCO)cc1,/,35,/,/,/
CCCOc1ccc(NCC(=O)Nc2ccc(C)cc2C)cc1,76*,7,-1,-3,-4
CCN(c1ccccc1)c1nc(C#N)nc(N(CC)c2ccccc2)n1,42,37,-10,19,90*
CCCCC(=O)NC(=O)NC(c1ccccc1)c1ccccc1,12,7,10,4,0
Cc1cc(NS(=O)(=O)c2ccc(NC(=O)CSc3nc4sc(C)c(C)c4c(=O)[nH]3)cc2)no1,-3,18,5,54*,6
CCOc1ccc(CN2CCN(Cc3cccc4nonc34)CC2CCO)cc1 (centres undefined),60*,18,5,6,-9
O=C(O)/C=C/C(=O)Nc1ccccc1SC(F)(F)F,-25,-4,-18,-4,-4
CCOC(=O)c1c(-c2ccc(C)o2)csc1NC(=O)CSc1nnnn1-c1ccccc1,60*,17,-5,5,2
O=C(/C=C/c1ccccc1)NC(=S)NNC(=O)Cc1cccs1,-8,10,-13,79*,2
OCCC1CN(Cc2ccc3nonc3c2)CCN1Cc1ccsc1 (centres undefined),70*,3,-29,13,0
COc1ccc(-n2nc([N+](=O)[O-])c(=NCCc3cccc(C)c3)n2O)cc1,63*,-3,-25,10,-3
COc1ccc(/C=N/NC(=O)c2nnn(-c3nonc3N)c2-c2cccc(OC)c2)cc1,-1,6,1,1,-20
NC(=O)C1CCCN(C(=O)c2ccc3c(c2)NC(=O)CS3)C1 (centres undefined),/,13,/,/,-17
Oc1cccc(/C=N/N(Cc2ccccc2)c2ccccc2)c1,-3,14,26,?,87*
NC(=O)c1cc(C(=O)Cc2ccccc2)c[nH]1,-8,1,12,92*,-5
CCCCN=C1NN=C(c2ccc3c(c2)OCCO3)CS1,17,-39,-30,0,-12
COc1ccc(-n2cnc3ccccc3c2=O)c([N+](=O)[O-])c1,-16,15,14,3,10
O=C(Nc1nnc(-c2ccccc2)s1)c1ccccc1F,-1,-67,-152,-2,6
Oc1ccc(/C=N/Nc2cc(N3CCOCC3)nc(N3CCOCC3)n2)cc1O,6,-26,10,0,29
CCCCCCCC(=O)NNC(=O)c1c(O)c2ccccc2n(CC)c1=O,1,18,-3,99*,7
COc1cc(CNCc2ccncc2)cc(Br)c1OCc1ccccc1F,55*,11,-6,-3,9
CCOC(=O)c1cnc(SC)nc1Oc1cccc(NS(=O)(=O)c2ccccc2)c1,56*,23,-6,-6,15
COc1ccc(-c2cc3nc4n(c(=O)c3s2)CCC4)cc1,-14,34,?,99*,16
Cc1ccc(NC(=O)C(Cc2ccccc2)N2C(=O)C3C4CCC(C4)C3C2=O)cc1Cl (centres undefined),78*,3,-24,33,-6
CCc1sc(N(C(=O)Cc2ccccc2)c2cccc(F)c2)nc1-c1ccc(C)cc1,10,16,0,59*,-3
SMILES,T cruzi repl,Mdm2-MdmX inh,aSyn UTR inh,SKKanGAS inh,CSC inhib
Cc1nnc(-c2cccc(Br)c2)c2cn(-c3ccccc3)nc12,36,16,17,9,-2
C=CCc1cc(C=O)cc(OCC)c1OCc1ccc(Cl)cc1,22,3,8,8,21
O=C(Cc1ccc(Br)cc1)Nc1nc2ccccc2[nH]1,-8,-4,-28,57*,13
Cc1ccccc1Nc1nnc(SCC(=O)NC(=O)Nc2ccc3c(c2)OCCO3)s1,7,33,-86,2,-7
N=C1S/C(=C\c2ccco2)C(=O)N1c1ccc2c(c1)OCO2,-2,9,-30,2,-5
Cc1sc(NC(=O)COc2ccccc2)c(C#N)c1-c1ccccc1,2,-4,-45,6,-5
COc1ccc(N(CC(=O)NCc2ccco2)C(=O)CCC(=O)Nc2nccs2)c(OC)c1,12,-5,2,-1,2
Cc1ccc(C)c(NC(=O)C(C)N2C(=O)c3ccccc3C2=O)c1 (centres undefined),-3,8,0,9,-16
Cc1ccc(OCC(O)CNCc2ccc(F)cc2)cc1 (centres undefined),56*,-7,-8,-4,-15
CC(=O)c1c(N2CCOCC2)nc2ccc(Cl)cc2c1-c1ccccc1,-7,21,7,19,-6
O=C(CSc1n[nH]c(-c2ccccn2)n1)Nc1ccc(F)cc1,-11,27,73*,-1,-7
Cc1ccc(S(=O)(=O)N2CCN(CC(=O)Nc3ccccc3C(=O)NC3CC3)CC2)cc1,/,22,/,/,/
O=c1cc(CNc2cc(C(F)(F)F)cc(C(F)(F)F)c2)nc2sccn12,10,18,65*,-2,81*
COc1ccccc1NC(=O)c1ccc(NC(=O)COC(=O)CCC2CCCC2)cc1,-17,-11,12,-6,-4
COc1cccc(C(=O)Nc2nnc(-c3cccs3)o2)c1,-25,22,-61,77*,22
NC(=O)c1cc[n+](CC2=C(C(=O)O)N3C(=O)[C@@H](NC(=O)C(c4ccccc4)S(=O)(=O)[O-])[C@H]3SC2)cc1 (some centres undefined),19,8,6,-8,-11
CN(C)c1ccc(-c2nnc(-c3cccs3)o2)cc1,28,-50,82*,-1,/
O=C(NCc1cccnc1)/C(=C/c1ccc(-c2cccc(C(F)(F)F)c2)o1)NC(=O)c1ccccc1,35,21,8,-3,1
CCOc1ccc(NC(=O)CSc2nnc(Cn3cnc4ccccc43)n2C)cc1,-3,15,-7,-8,-10
O=C(NCCCN1CCCC1=O)C1CCN(S(=O)(=O)c2c(Cl)cccc2Cl)CC1,-11,9,-19,-2,-15
COc1ccccc1OCC(=O)NNC(=S)NC(=O)c1ccco1,-21,20,0,60*,6
O=C1CCCc2oc3c(cc(NS(=O)(=O)c4ccc5c6c(cccc46)C(=O)N5)c4ccccc43)c21,30,42,-17,54*,33
COc1ccc(-c2ccc(CCC(=O)O)n2CC(=O)Nc2ccccc2C)cc1,-7,-18,-7,3,/
Cc1ccc(NC(=O)CCn2cccc2)cc1Cl,-9,5,-2,-6,-9
COc1ccc(NCc2nn(CC(=O)c3ccc(Br)cc3)c3[n+]2CCCCC3)cc1,14,5,5,-3,0
Cc1[nH]c2ccccc2c1/C=N/NC(=O)CCC(=O)NCc1ccccc1,-3,-14,29,-1,4
CC1=Nc2cc(C(=O)O)ccc2Sc2ccc(Br)cc21,/,-23,/,/,9
CCOC(=O)c1c(NC(NC(=O)C(C)C)C(Cl)(Cl)Cl)sc2c1CCC2 (centres undefined),16,-26,25,35,101*
